Source: ChEMBL document CHEMBL4270599, “Synthesis of a 3'-C-ethynyl-β-d-ribofuranose purine nucleoside library: Discovery of C7-deazapurine analogs as potent antiproliferative nucleosides” (Eur J Med Chem, 2018)

How the values were obtained:
HCC 2998 = test: Growth inhibition of human HCC2998 cells assessed as cell growth at 10^-7 M incubated for 48 hrs by sulforhodamine B assay relative to control; type: functional; settings: HCC 2998, 48 h, read-out: Activity
HCT-116 [1] = test: Growth inhibition of human HCT116 cells assessed as cell growth at 10^-4 M incubated for 48 hrs by sulforhodamine B assay relative to control; type: functional; settings: HCT-116, 48 h, read-out: Activity
CCRF-CEM = test: Cytotoxicity against human CCRF-CEM cells after 48 hrs by SRB assay; type: functional; settings: for GI50: read-out: pGI50 (converted)
PC-3 [2] = test: Growth inhibition of human PC3 cells assessed as cell growth at 10^-8 M incubated for 48 hrs by sulforhodamine B assay relative to control; type: functional; settings: PC-3, 48 h, read-out: Activity
MDA-MB-468 = test: Growth inhibition of human MDA-MB-468 cells assessed as cell growth at 10^-8 M incubated for 48 hrs by sulforhodamine B assay relative to control; type: functional; settings: MDA-MB-468, 48 h, read-out: Activity
SNB-19 = test: Growth inhibition of human SNB19 cells assessed as cell growth at 10^-7 M incubated for 48 hrs by sulforhodamine B assay relative to control; type: functional; settings: SNB-19, 48 h, read-out: Activity
MCF7 = test: Growth inhibition of human MCF7 cells assessed as cell growth at 10^-8 M incubated for 48 hrs by sulforhodamine B assay relative to control; type: functional; settings: MCF7, 48 h, read-out: Activity
SK-MEL-28 = test: Growth inhibition of human SK-MEL-28 cells assessed as cell growth at 10^-6 M incubated for 48 hrs by sulforhodamine B assay relative to control; type: functional; settings: SK-MEL-28, 48 h, read-out: Activity
HCT-15 = test: Growth inhibition of human HCT15 cells assessed as cell growth at 10^-6 M incubated for 48 hrs by sulforhodamine B assay relative to control; type: functional; settings: HCT-15, 48 h, read-out: Activity
SW-620 [3] = test: Growth inhibition of human SW620 cells assessed as cell growth at 10^-5 M incubated for 48 hrs by sulforhodamine B assay relative to control; type: functional; settings: SW-620, 48 h, read-out: Activity
[4] = Antiproliferative activity against HMVEC-d cells after 4 days by Coulter counter method; type: cell-based; settings: Homo sapiens, 96 h
Outline: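 Primary HUVEC, primary HMVEC-d and the HMEC-1 line seeded at 20,000 cells/well in gelatin-coated plates in EC growth medium (EGM2). After overnight incubation, 5-fold compound dilutions added. Cells proliferated four days with compound, then trypsinized and counted by Coulter counter to derive IC₅₀.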

SW-620 [5] = test: Growth inhibition of human SW620 cells assessed as cell growth at 10^-7 M incubated for 48 hrs by sulforhodamine B assay relative to control; type: functional; settings: SW-620, 48 h, read-out: Activity
SF-295 = test: Growth inhibition of human SF295 cells assessed as cell growth at 10^-8 M incubated for 48 hrs by sulforhodamine B assay relative to control; type: functional; settings: SF-295, 48 h, read-out: Activity
OVCAR-5 = test: Growth inhibition of human OVCAR5 cells assessed as cell growth at 10^-6 M incubated for 48 hrs by sulforhodamine B assay relative to control; type: functional; settings: OVCAR-5, 48 h, read-out: Activity
M14 [6] = test: Growth inhibition of human M14 cells assessed as cell growth at 10^-8 M incubated for 48 hrs by sulforhodamine B assay relative to control; type: functional; settings: M14, 48 h, read-out: Activity
SNB-75 = test: Growth inhibition of human SNB75 cells assessed as cell growth at 10^-7 M incubated for 48 hrs by sulforhodamine B assay relative to control; type: functional; settings: SNB-75, 48 h, read-out: Activity
LOX IMVI = test: Cytotoxicity against human LOXIMVI cells after 48 hrs by SRB assay; type: functional; settings: for GI50: read-out: pGI50 (converted); for CC50: read-out: pLC50 (the source's name) (converted)
ACHN = test: Growth inhibition of human ACHN cells assessed as cell growth at 10^-8 M incubated for 48 hrs by sulforhodamine B assay relative to control; type: functional; settings: read-out: Activity
MDA-MB-435 [7] = test: Growth inhibition of human MDA-MB-435 cells assessed as cell growth at 10^-6 M incubated for 48 hrs by sulforhodamine B assay relative to control; type: functional; settings: MDA-MB-435, 48 h, read-out: Activity
HT-29 = test: Growth inhibition of human HT-29 cells assessed as cell growth at 10^-4 M incubated for 48 hrs by sulforhodamine B assay relative to control; type: functional; settings: HT-29, 48 h, read-out: Activity
M14 [8] = test: Growth inhibition of human M14 cells assessed as cell growth at 10^-7 M incubated for 48 hrs by sulforhodamine B assay relative to control; type: functional; settings: M14, 48 h, read-out: Activity
TK-10 = test: Growth inhibition of human TK10 cells assessed as cell growth at 10^-5 M incubated for 48 hrs by sulforhodamine B assay relative to control; type: functional; settings: TK-10, 48 h, read-out: Activity
NCI-H460 = test: Cytotoxicity against human NCI-H460 cells after 48 hrs by SRB assay; type: functional; settings: NCI-H460, 48 h; for GI50: read-out: pGI50 (converted)
SK-MEL-5 = test: Growth inhibition of human SK-MEL-5 cells assessed as cell growth at 10^-7 M incubated for 48 hrs by sulforhodamine B assay relative to control; type: functional; settings: SK-MEL-5, 48 h, read-out: Activity
UO-31 = test: Growth inhibition of human UO31 cells assessed as cell growth at 10^-6 M incubated for 48 hrs by sulforhodamine B assay relative to control; type: functional; settings: UO-31, 48 h, read-out: Activity
MDA-MB-435 [9] = test: Growth inhibition of human MDA-MB-435 cells assessed as cell growth at 10^-7 M incubated for 48 hrs by sulforhodamine B assay relative to control; type: functional; settings: MDA-MB-435, 48 h, read-out: Activity
HCT-116 [10] = test: Growth inhibition of human HCT116 cells assessed as cell growth at 10^-6 M incubated for 48 hrs by sulforhodamine B assay relative to control; type: functional; settings: HCT-116, 48 h, read-out: Activity
HOP-62 = test: Growth inhibition of human HOP62 cells assessed as cell growth at 10^-6 M incubated for 48 hrs by sulforhodamine B assay relative to control; type: functional; settings: HOP-62, 48 h, read-out: Activity
NCI-H322M = test: Growth inhibition of human NCI-H322M cells assessed as cell growth at 10^-8 M incubated for 48 hrs by sulforhodamine B assay relative to control; type: functional; settings: read-out: Activity
IGROV-1 = test: Growth inhibition of human IGROV1 cells assessed as cell growth at 10^-8 M incubated for 48 hrs by sulforhodamine B assay relative to control; type: functional; settings: IGROV-1, 48 h, read-out: Activity
SN12C = test: Growth inhibition of human SN12C cells assessed as cell growth at 10^-4 M incubated for 48 hrs by sulforhodamine B assay relative to control; type: functional; settings: read-out: Activity
PC-3 [11] = test: Growth inhibition of human PC3 cells assessed as cell growth at 10^-6 M incubated for 48 hrs by sulforhodamine B assay relative to control; type: functional; settings: PC-3, 48 h, read-out: Activity
[12] = read-out: pLC50 (the source's name) (converted)
[13] = read-out: LC50 (the source's name)

C#C[C@@]1(O)[C@@H](CO)O[C@@H](n2cc(F)c3c(N)ncnc32)[C@@H]1O
growth at 0.1 µM (HCC 2998): 97%
growth at 100 µM (HCT-116 [1]): 1%
TGI (CCRF-CEM; read-out: TGI): > 100000 nM
GI50 (CCRF-CEM): 339 nM
CC50 (CCRF-CEM; [12]): > 100000 nM
TGI (CCRF-CEM; read-out: pTGI): > 100000 nM
growth at 0.01 µM (PC-3 [2]): 92%
growth at 0.01 µM (MDA-MB-468): 92%
growth at 0.1 µM (SNB-19): 79%
growth at 0.01 µM (MCF7): 89%
growth at 1 µM (SK-MEL-28): 72%
growth at 1 µM (HCT-15): 18%
growth at 10 µM (SW-620 [3]): -5%
IC50 [4]: < 1.28 nM
growth at 0.1 µM (SW-620 [5]): 61%
growth at 0.01 µM (SF-295): 98%
growth at 1 µM (OVCAR-5): 65%
growth at 0.01 µM (M14 [6]): 101%
growth at 0.1 µM (SNB-75): 107%
TGI (LOX IMVI; read-out: TGI): 1110 nM
GI50 (LOX IMVI): 282 nM
CC50 (LOX IMVI): 4570 nM
TGI (LOX IMVI; read-out: pTGI (converted)): 1120 nM
growth at 0.01 µM (ACHN): 102%
growth at 1 µM (MDA-MB-435 [7]): 28%
growth at 100 µM (HT-29): 2%
growth at 0.1 µM (M14 [8]): 95%
growth at 10 µM (TK-10): -9%
CC50 (NCI-H460; [13]): > 100000 nM
TGI (NCI-H460; read-out: TGI): 10200 nM
GI50 (NCI-H460): 229 nM
TGI (NCI-H460; read-out: pTGI (converted)): 10200 nM
growth at 0.1 µM (SK-MEL-5): 78%
growth at 1 µM (UO-31): 23%
growth at 0.1 µM (MDA-MB-435 [9]): 86%
growth at 1 µM (HCT-116 [10]): 4%
growth at 1 µM (HOP-62): 33%
growth at 0.01 µM (NCI-H322M): 93%
growth at 0.01 µM (IGROV-1): 105%
growth at 100 µM (SN12C): -24%
growth at 1 µM (PC-3 [11]): 11%

C#C[C@@]1(O)[C@@H](CO)O[C@@H](n2ccc3c(N)ncnc32)[C@@H]1O
growth at 0.1 µM (HCC 2998): 93%
growth at 100 µM (HCT-116 [1]): -54%
CC50 (CCRF-CEM; [13]): > 100000 nM
TGI (CCRF-CEM; read-out: TGI): > 100000 nM
GI50 (CCRF-CEM): 2290 nM
TGI (CCRF-CEM; read-out: pTGI): > 100000 nM
growth at 0.01 µM (PC-3 [2]): 97%
growth at 0.01 µM (MDA-MB-468): 93%
growth at 0.1 µM (SNB-19): 98%
growth at 0.01 µM (MCF7): 83%
growth at 1 µM (SK-MEL-28): 94%
growth at 1 µM (HCT-15): 48%
growth at 10 µM (SW-620 [3]): 5%
growth at 0.1 µM (SW-620 [5]): 77%
growth at 0.01 µM (SF-295): 89%
growth at 1 µM (OVCAR-5): 106%
growth at 0.01 µM (M14 [6]): 93%
growth at 0.1 µM (SNB-75): 95%
TGI (LOX IMVI; read-out: TGI): 2050 nM
GI50 (LOX IMVI): 661 nM
CC50 (LOX IMVI): 5130 nM
TGI (LOX IMVI; read-out: pTGI (converted)): 2040 nM
growth at 0.01 µM (ACHN): 97%
growth at 1 µM (MDA-MB-435 [7]): 73%
growth at 100 µM (HT-29): -17%
growth at 0.1 µM (M14 [8]): 99%
growth at 10 µM (TK-10): -2%
TGI (NCI-H460; read-out: TGI): 10600 nM
GI50 (NCI-H460): 468 nM
CC50 (NCI-H460; [12]): > 100000 nM
TGI (NCI-H460; read-out: pTGI (converted)): 10700 nM
growth at 0.1 µM (SK-MEL-5): 101%
growth at 1 µM (UO-31): 69%
growth at 0.1 µM (MDA-MB-435 [9]): 99%
growth at 1 µM (HCT-116 [10]): 38%
growth at 1 µM (HOP-62): 77%
growth at 0.01 µM (NCI-H322M): 99%
growth at 0.01 µM (IGROV-1): 101%
growth at 100 µM (SN12C): -64%
growth at 1 µM (PC-3 [11]): 45%
